{"source": "ChEMBL document CHEMBL1255376", "about": "“Comparative surveillance study of telavancin activity against recently collected gram-positive clinical isolates from across the United States” (2008)", "format_in_all_cases": "functional", "key": {"Staphylococcus aureus [1]": {"system": "Staphylococcus aureus", "assay": "Antibacterial activity against methicillin-resistant Staphylococcus aureus clinical isolate by broth microdilution method", "how_it_was_run": "(§1)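 MICs by CLSI broth microdilution in frozen trays pre-loaded with serial dilutions of each agent. Quality-control strains run in parallel: E. faecalis ATCC 29212 and ATCC 51299, S. aureus ATCC 29213, S. pneumoniae ATCC 49619. Comparator susceptibility categories follow CLSI breakpoints. Methicillin resistance in staphylococci assigned from the oxacillin MIC.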"}, "Staphylococcus aureus [2]": {"system": "Staphylococcus aureus", "assay": "Antibacterial activity against methicillin-susceptible Staphylococcus aureus clinical isolate by broth microdilution method", "how_it_was_run": "as §1"}, "Streptococcus oralis": {"system": "Streptococcus oralis", "assay": "Antibacterial activity against Streptococcus oralis clinical isolate by broth microdilution method", "how_it_was_run": "(§2)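 MIC by CLSI broth microdilution in frozen microtiter trays holding serial dilutions of each agent, prepared from standard laboratory powders. E. faecalis ATCC 29212 and ATCC 51299, S. aureus ATCC 29213 and S. pneumoniae ATCC 49619 run in parallel as quality-control strains. Comparator susceptibility interpreted with CLSI breakpoints.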"}, "Streptococcus pneumoniae [3]": {"system": "Streptococcus pneumoniae", "assay": "Antibacterial activity against penicillin resistant Streptococcus pneumoniae clinical isolate by broth microdilution method", "how_it_was_run": "as §1"}, "[4]": {"assay": "Antibacterial activity against Streptococcus sp. Group C clinical isolate by broth microdilution method", "how_it_was_run": "as §2"}, "Streptococcus sanguinis": {"system": "Streptococcus sanguinis", "assay": "Antibacterial activity against Streptococcus sanguinis clinical isolate by broth microdilution method", "how_it_was_run": "as §2"}, "Streptococcus pneumoniae [5]": {"system": "Streptococcus pneumoniae", "assay": "Antibacterial activity against penicillin intermediate Streptococcus pneumoniae clinical isolate by broth microdilution method", "how_it_was_run": "as §1"}, "Streptococcus pneumoniae [6]": {"system": "Streptococcus pneumoniae", "assay": "Antibacterial activity against penicillin susceptible Streptococcus pneumoniae clinical isolate by broth microdilution method", "how_it_was_run": "as §1"}, "Streptococcus pyogenes": {"system": "Streptococcus pyogenes", "assay": "Antibacterial activity against Streptococcus pyogenes clinical isolate by broth microdilution method", "how_it_was_run": "as §2"}, "[7]": {"system": "Streptococcus intermedius", "assay": "Antibacterial activity against Streptococcus intermedius clinical isolate by broth microdilution method", "how_it_was_run": "as §2"}, "[8]": {"assay": "Antibacterial activity against Streptococcus sp. Group G clinical isolate by broth microdilution method", "how_it_was_run": "as §2"}, "Streptococcus agalactiae": {"system": "Streptococcus agalactiae", "assay": "Antibacterial activity against Streptococcus agalactiae clinical isolate by broth microdilution method", "how_it_was_run": "as §2"}, "[9]": {"system": "Streptococcus constellatus", "assay": "Antibacterial activity against Streptococcus constellatus clinical isolate by broth microdilution method", "how_it_was_run": "as §2"}, "Streptococcus mitis": {"system": "Streptococcus mitis", "assay": "Antibacterial activity against Streptococcus mitis clinical isolate by broth microdilution method", "how_it_was_run": "as §2"}, "Streptococcus sp. [10]": {"system": "Streptococcus sp.", "assay": "Antibacterial activity against Streptococcus sp. Group F clinical isolate by broth microdilution method", "how_it_was_run": "(§3)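 MIC by CLSI broth microdilution in frozen microtiter trays holding serial dilutions of each agent, prepared from standard laboratory powders. Comparator susceptibility interpreted with CLSI breakpoints.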"}, "Streptococcus sp. [11]": {"system": "Streptococcus sp.", "assay": "Antibacterial activity against Streptococcus sp. clinical isolate by broth microdilution method", "how_it_was_run": "as §3"}, "Streptococcus equinus": {"system": "Streptococcus equinus", "assay": "Antibacterial activity against Streptococcus bovis clinical isolate by broth microdilution method", "how_it_was_run": "as §2"}}, "data": [{"compound": "GENTAMICIN", "values": [{"measurement": "MIC50", "setting": "Staphylococcus aureus [1]", "result": 0.5, "unit": "µg/mL"}, {"measurement": "MIC90", "setting": "Staphylococcus aureus [1]", "result": 2, "unit": "µg/mL"}, {"measurement": "MIC50", "setting": "Staphylococcus aureus [2]", "result": 0.25, "unit": "µg/mL"}, {"measurement": "MIC90", "setting": "Staphylococcus aureus [2]", "result": 0.5, "unit": "µg/mL"}]}, {"compound": "C[C@H]1COc2c(N3CCN(C)CC3)c(F)cc3c(=O)c(C(=O)O)cn1c23.C[C@H]1COc2c(N3CCN(C)CC3)c(F)cc3c(=O)c(C(=O)O)cn1c23.O", "note": "[LEVOFLOXACIN]", "values": [{"measurement": "MIC50", "setting": "Streptococcus oralis", "result": 0.5, "unit": "µg/mL"}, {"measurement": "MIC90", "setting": "Streptococcus oralis", "result": 1, "unit": "µg/mL"}, {"measurement": "MIC50", "setting": "Streptococcus pneumoniae [3]", "result": 0.5, "unit": "µg/mL"}, {"measurement": "MIC90", "setting": "Streptococcus pneumoniae [3]", "result": 1, "unit": "µg/mL"}, {"measurement": "MIC50", "setting": "[4]", "result": 0.5, "unit": "µg/mL"}, {"measurement": "MIC90", "setting": "[4]", "result": 0.5, "unit": "µg/mL"}, {"measurement": "MIC50", "setting": "Streptococcus sanguinis", "result": 0.5, "unit": "µg/mL"}, {"measurement": "MIC90", "setting": "Streptococcus sanguinis", "result": 1, "unit": "µg/mL"}, {"measurement": "MIC50", "setting": "Streptococcus pneumoniae [5]", "result": 0.5, "unit": "µg/mL"}, {"measurement": "MIC90", "setting": "Streptococcus pneumoniae [5]", "result": 1, "unit": "µg/mL"}, {"measurement": "MIC50", "setting": "Streptococcus pneumoniae [6]", "result": 1, "unit": "µg/mL"}, {"measurement": "MIC90", "setting": "Streptococcus pneumoniae [6]", "result": 1, "unit": "µg/mL"}, {"measurement": "MIC50", "setting": "Streptococcus pyogenes", "result": 0.5, "unit": "µg/mL"}, {"measurement": "MIC90", "setting": "Streptococcus pyogenes", "result": 1, "unit": "µg/mL"}, {"measurement": "MIC50", "setting": "[7]", "result": 0.5, "unit": "µg/mL"}, {"measurement": "MIC90", "setting": "[7]", "result": 1, "unit": "µg/mL"}, {"measurement": "MIC50", "setting": "[8]", "result": 0.5, "unit": "µg/mL"}, {"measurement": "MIC90", "setting": "[8]", "result": 0.5, "unit": "µg/mL"}, {"measurement": "MIC50", "setting": "Streptococcus agalactiae", "result": 0.5, "unit": "µg/mL"}, {"measurement": "MIC90", "setting": "Streptococcus agalactiae", "result": 1, "unit": "µg/mL"}, {"measurement": "MIC50", "setting": "[9]", "result": 0.5, "unit": "µg/mL"}, {"measurement": "MIC90", "setting": "[9]", "result": 1, "unit": "µg/mL"}, {"measurement": "MIC50", "setting": "Streptococcus mitis", "result": 0.5, "unit": "µg/mL"}, {"measurement": "MIC90", "setting": "Streptococcus mitis", "result": 1, "unit": "µg/mL"}, {"measurement": "MIC50", "setting": "Streptococcus sp. [10]", "result": 0.5, "unit": "µg/mL"}, {"measurement": "MIC90", "setting": "Streptococcus sp. [10]", "result": 0.5, "unit": "µg/mL"}, {"measurement": "MIC50", "setting": "Streptococcus sp. [11]", "result": 0.5, "unit": "µg/mL"}, {"measurement": "MIC90", "setting": "Streptococcus sp. [11]", "result": 1, "unit": "µg/mL"}, {"measurement": "MIC50", "setting": "Streptococcus equinus", "result": 0.5, "unit": "µg/mL"}, {"measurement": "MIC90", "setting": "Streptococcus equinus", "result": 1, "unit": "µg/mL"}]}]}
